Reference: ChEMBL document CHEMBL1139053, “Quantitative structure-activity relationship (QSAR) of indoloacetamides as inhibitors of human isoprenylcysteine carboxyl methyltransferase” (Bioorg Med Chem Lett, 2007)

Target: Protein-S-isoprenylcysteine O-methyltransferase (Homo sapiens, UniProt O60725)
Test: Inhibition of ICMT expressed in Sf9 cells
How it was run: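 Sf9 membranes carrying ICMT added to start reactions with biotin-S-farnesyl L-cysteine and [3H]AdoMet in 100 mM Hepes pH 7.4, 5 mM MgCl2; 37 °C, 20 min; stopped with 10% Tween 20. [3H]methyl on substrate captured on streptavidin beads overnight at 4 °C, washed in phosphate-buffered NaCl, scintillation counted.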

Chain of Protein-S-isoprenylcysteine O-methyltransferase (O60725 whole entry): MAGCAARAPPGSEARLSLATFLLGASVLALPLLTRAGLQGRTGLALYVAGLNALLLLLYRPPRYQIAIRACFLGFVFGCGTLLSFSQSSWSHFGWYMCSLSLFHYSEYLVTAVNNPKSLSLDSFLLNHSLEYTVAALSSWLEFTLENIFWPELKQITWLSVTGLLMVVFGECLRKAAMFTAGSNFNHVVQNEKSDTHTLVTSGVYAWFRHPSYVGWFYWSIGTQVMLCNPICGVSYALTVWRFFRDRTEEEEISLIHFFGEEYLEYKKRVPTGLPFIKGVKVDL

| SMILES | IC50 |
| --- | --- |
| CC(C)Cn1cc(CC(N)=O)c2cc(-c3cccc(F)c3)ccc21 | 3.72 µM |
| CCCCCCn1cc(CC(N)=O)c2cc(-c3ccc(C)cc3)ccc21 | 7.41 µM |
| NC(=O)Cc1cn(CCCOc2ccccc2)c2ccc(-c3cc(C(F)(F)F)cc(C(F)(F)F)c3)cc12 | 100 µM |
| CCCCCCn1cc(CC(N)=O)c2cc(-c3ccc(Oc4ccccc4)cc3)ccc21 | 100 µM |
| Cc1ccc(-c2ccc3c(c2)c(CC(N)=O)cn3Cc2ccc3ccccc3c2)cc1 | 19.5 µM |
| CCCCCCn1cc(CC(N)=O)c2cc(-c3cccc(F)c3)ccc21 | 12.9 µM |
| COc1ccccc1-c1ccc2c(c1)c(CC(N)=O)cn2CCCOc1ccccc1 | 100 µM |
| NC(=O)Cc1cn(Cc2ccc3ccccc3c2)c2ccc(-c3cc(C(F)(F)F)cc(C(F)(F)F)c3)cc12 | 100 µM |
| Cc1cccc(-c2ccc3[nH]cc(CC(N)=O)c3c2)c1 | 100 µM |
| NC(=O)Cc1cn(Cc2cccc(C(F)(F)F)c2)c2ccc(-c3cc(C(F)(F)F)cc(C(F)(F)F)c3)cc12 | 100 µM |
| CCCCCCCCn1cc(CC(N)=O)c2cc(-c3cccc(OCC)c3)ccc21 | 2.19 µM |
| CCCCCCCCn1cc(CC(N)=O)c2cc(-c3ccccc3OC)ccc21 | 6.03 µM |
| Cc1cccc(-c2ccc3c(c2)c(CC(N)=O)cn3Cc2cccc(C(F)(F)F)c2)c1 | 7.94 µM |
| CCCCCCCCn1cc(CC(N)=O)c2cc(-c3ccc(F)c(Cl)c3)ccc21 | 7.08 µM |
| CC(C)Cn1cc(CC(N)=O)c2cc(-c3ccc(F)c(Cl)c3)ccc21 | 9.12 µM |
| CC(C)(C)c1ccc(Cn2cc(CC(N)=O)c3cc(-c4cc(C(F)(F)F)cc(C(F)(F)F)c4)ccc32)cc1 | 29.5 µM |
| Cc1cccc(-c2ccc3c(c2)c(CC(N)=O)cn3CC(C)C)c1 | 15.8 µM |
| NC(=O)Cc1c[nH]c2ccc(-c3cc(C(F)(F)F)cc(C(F)(F)F)c3)cc12 | 100 µM |
| COc1ccccc1-c1ccc2c(c1)c(CC(N)=O)cn2Cc1ccccc1 | 13.2 µM |
| CCOc1cccc(-c2ccc3c(c2)c(CC(N)=O)cn3Cc2cccc(C(F)(F)F)c2)c1 | 4.9 µM |
| Cc1ccc(-c2ccc3c(c2)c(CC(N)=O)cn3CC(C)C)cc1 | 9.77 µM |

| SMILES | IC50 |
| --- | --- |
| NC(=O)Cc1cn(Cc2cccc(C(F)(F)F)c2)c2ccc(-c3ccc(F)c(Cl)c3)cc12 | 6.17 µM |
| NC(=O)Cc1cn(CC2CC2)c2ccc(-c3ccc(Oc4ccccc4)cc3)cc12 | 100 µM |
| NC(=O)Cc1cn(Cc2cccc(C(F)(F)F)c2)c2ccc(-c3ccc(Oc4ccccc4)cc3)cc12 | 100 µM |
| CC(C)(C)c1ccc(Cn2cc(CC(N)=O)c3cc(-c4cccc(F)c4)ccc32)cc1 | 5.01 µM |
| NC(=O)Cc1cn(CC2CC2)c2ccc(-c3cccc(F)c3)cc12 | 14.8 µM |
| NC(=O)Cc1cn(CCCOc2ccccc2)c2ccc(-c3ccc(Oc4ccccc4)cc3)cc12 | 100 µM |
| NC(=O)Cc1cn(Cc2ccccc2)c2ccc(-c3ccc(F)c(Cl)c3)cc12 | 10.5 µM |
| COc1ccccc1-c1ccc2c(c1)c(CC(N)=O)cn2Cc1cccc(C(F)(F)F)c1 | 6.17 µM |
| COc1ccccc1-c1ccc2c(c1)c(CC(N)=O)cn2CC1CC1 | 16.2 µM |
| NC(=O)Cc1c[nH]c2ccc(-c3cccc(F)c3)cc12 | 39.8 µM |
| CC(C)Cn1cc(CC(N)=O)c2cc(-c3cc(C(F)(F)F)cc(C(F)(F)F)c3)ccc21 | 25.7 µM |
| NC(=O)Cc1cn(Cc2cccc(C(F)(F)F)c2)c2ccc(-c3cccc(F)c3)cc12 | 5.75 µM |
| Cc1cccc(-c2ccc3c(c2)c(CC(N)=O)cn3Cc2ccc3ccccc3c2)c1 | 17.4 µM |
| COc1ccccc1-c1ccc2c(c1)c(CC(N)=O)cn2CC(C)C | 21.9 µM |
| COc1ccccc1-c1ccc2[nH]cc(CC(N)=O)c2c1 | 100 µM |
| CCCCCCCCn1cc(CC(N)=O)c2cc(-c3ccc(C)cc3)ccc21 | 10.7 µM |
| NC(=O)Cc1cn(Cc2ccccc2)c2ccc(-c3cccc(F)c3)cc12 | 10.7 µM |
| Cc1ccc(-c2ccc3[nH]cc(CC(N)=O)c3c2)cc1 | 100 µM |
| NC(=O)Cc1cn(CCCOc2ccccc2)c2ccc(-c3cccc(F)c3)cc12 | 100 µM |
| Cc1ccc(-c2ccc3c(c2)c(CC(N)=O)cn3Cc2cccc(C(F)(F)F)c2)cc1 | 6.46 µM |

Second part, the compound after the results:

| IC50 | SMILES |
| --- | --- |
| 100 µM | NC(=O)Cc1cn(CC2CC2)c2ccc(-c3cc(C(F)(F)F)cc(C(F)(F)F)c3)cc12 |
| 9.12 µM | Cc1cccc(-c2ccc3c(c2)c(CC(N)=O)cn3CC2CC2)c1 |
| 8.32 µM | CCOc1cccc(-c2ccc3c(c2)c(CC(N)=O)cn3Cc2ccc3ccccc3c2)c1 |
| 9.33 µM | CCCCCCn1cc(CC(N)=O)c2cc(-c3ccc(F)c(Cl)c3)ccc21 |
| 100 µM | NC(=O)Cc1cn(Cc2ccc3ccccc3c2)c2ccc(-c3ccc(Oc4ccccc4)cc3)cc12 |
| 6.17 µM | CCOc1cccc(-c2ccc3c(c2)c(CC(N)=O)cn3CC(C)C)c1 |
| 100 µM | NC(=O)Cc1c[nH]c2ccc(-c3ccc(F)c(Cl)c3)cc12 |
| 5.75 µM | NC(=O)Cc1cn(CC2CC2)c2ccc(-c3ccc(F)c(Cl)c3)cc12 |
| 37.2 µM | CCCCCCCCn1cc(CC(N)=O)c2cc(-c3cc(C(F)(F)F)cc(C(F)(F)F)c3)ccc21 |
| 6.46 µM | Cc1cccc(-c2ccc3c(c2)c(CC(N)=O)cn3Cc2ccccc2)c1 |
| 7.59 µM | CC(C)(C)c1ccc(Cn2cc(CC(N)=O)c3cc(-c4ccc(F)c(Cl)c4)ccc32)cc1 |
| 6.46 µM | CCOc1cccc(-c2ccc3c(c2)c(CC(N)=O)cn3CC2CC2)c1 |
| 8.13 µM | CCCCCCn1cc(CC(N)=O)c2cc(-c3ccccc3OC)ccc21 |
| 2.4 µM | CCCCCCCCn1cc(CC(N)=O)c2cc(-c3cccc(F)c3)ccc21 |
| 12.6 µM | CCOc1cccc(-c2ccc3c(c2)c(CC(N)=O)cn3Cc2ccc(C(C)(C)C)cc2)c1 |
| 100 µM | Cc1cccc(-c2ccc3c(c2)c(CC(N)=O)cn3CCCOc2ccccc2)c1 |
| 100 µM | CCOc1cccc(-c2ccc3[nH]cc(CC(N)=O)c3c2)c1 |
| 7.41 µM | CCCCCCn1cc(CC(N)=O)c2cc(-c3cccc(C)c3)ccc21 |
| 6.61 µM | CCCCCCn1cc(CC(N)=O)c2cc(-c3cccc(OCC)c3)ccc21 |
